Laboratory results taken from ChEMBL document CHEMBL3352038, “Discovery of cytotoxic dolastatin 10 analogues with N-terminal modifications” (J Med Chem, 2014).

Experiments:
Format in all cases: functional
MDA-MB-361 = assay: Cytotoxicity against human MDA-MB-361 cells assessed as cell viability incubated fore 4 days by MTS assay; conditions: MDA-MB-361, 96 h
How it was run: (§1)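 Cells seeded at low density in 96-well plates, dosed next day with 3-fold serial dilutions at 10 concentrations in duplicate. Incubated 4 days at 37C/5% CO2. Viability read by MTS reagent (1.5 h), absorbance at 490 nm. Four-parameter logistic fit. Reported as arithmetic mean GI50 (nM) with standard deviation over n individual runs, each run a duplicate readout.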

NCI-N87 = assay: Cytotoxicity against human NCI-N87 cells assessed as cell viability incubated fore 4 days by MTS assay; conditions: NCI-N87, 96 h; how it was run: as §1
BT-474 = assay: Cytotoxicity against human BT474 cells assessed as cell viability incubated fore 4 days by MTS assay; conditions: BT-474, 96 h; how it was run: as §1

| SMILES | GI50 (MDA-MB-361) [nM] | GI50 (NCI-N87) [nM] | GI50 (BT-474) [nM] |
| --- | --- | --- | --- |
| CC[C@H](C)[C@@H]([C@@H](CC(=O)N1CCC[C@H]1[C@H](OC)[C@@H](C)C(=O)N[C@@H](Cc1ccccc1)c1nccs1)OC)N(C)C(=O)[C@@H](NC(=O)C(C)(C)CN)C(C)C | 0.81 | 1.4 | 0.25 |
| CC[C@H](C)[C@@H]([C@@H](CC(=O)N1CCC[C@H]1[C@H](OC)[C@@H](C)C(=O)N[C@@H](Cc1ccccc1)c1nccs1)OC)N(C)C(=O)[C@@H](NC(=O)C(C)(C)CNC)C(C)C | 0.41 | 1.1 | 0.25 |
| CC[C@H](C)[C@@H]([C@@H](CC(=O)N1CCC[C@H]1[C@H](OC)[C@@H](C)C(=O)N[C@@H](Cc1ccccc1)c1nccs1)OC)N(C)C(=O)[C@@H](NC(=O)[C@]1(C)CCCN1)C(C)C | 0.2 | 0.15 | 0.14 |
| CC[C@H](C)[C@@H]([C@@H](CC(=O)N1CCC[C@H]1[C@H](OC)[C@@H](C)C(=O)N[C@@H](Cc1ccccc1)c1nccs1)OC)N(C)C(=O)[C@@H](NC(=O)[C@@]1(C)CCCN1)C(C)C | 0.21 | 0.36 | 0.11 |
| CC[C@H](C)[C@@H]([C@@H](CC(=O)N1CCC[C@H]1[C@H](OC)[C@@H](C)C(=O)N[C@@H](Cc1ccccc1)c1nccs1)OC)N(C)C(=O)[C@@H](NC(=O)[C@]1(F)CCNC1)C(C)C | 0.25 | 0.59 | 0.16 |
| CC[C@H](C)[C@@H]([C@@H](CC(=O)N1CCC[C@H]1[C@H](OC)[C@@H](C)C(=O)N[C@@H](Cc1ccccc1)c1nccs1)OC)N(C)C(=O)[C@@H](NC(=O)[C@@]1(F)CCNC1)C(C)C | 0.6 | 1.1 | 0.29 |
| CC[C@H](C)[C@@H]([C@@H](CC(=O)N1CCC[C@H]1[C@H](OC)[C@@H](C)C(=O)N[C@@H](Cc1ccccc1)c1nccs1)OC)N(C)C(=O)[C@@H](NC(=O)[C@]1(C)CCCCN1)C(C)C | 0.2 | 0.25 | 0.16 |
| CC[C@H](C)[C@@H]([C@@H](CC(=O)N1CCC[C@H]1[C@H](OC)[C@@H](C)C(=O)N[C@@H](Cc1ccccc1)c1nccs1)OC)N(C)C(=O)[C@@H](NC(=O)[C@@]1(C)CCCCN1)C(C)C | 0.4 | 0.52 | 0.35 |
